The source made the active and inactive calls. The rule behind the calls is not given here.
What was measured:
D(2) dopamine receptor [1] = molecular target: T1, D(2) dopamine receptor (Homo sapiens, UniProt P14416); assay: Displacement of [3H]spiperone from human D2L receptor expressed in FlpIn CHO cell membrane after 3 hrs by liquid scintillation counting analysis; format: cell membranes
In short: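 Membranes from D2L FlpIn CHO cells, 3 μg, with 0.05 nM [3H]spiperone, 100 μM GppNHp and varied competitor in 20 mM HEPES, 100 mM NaCl, 6 mM MgCl2, 1 mM EGTA, 1 mM EDTA, pH 7.4, 3 h at 37 °C. Filtered on GF/B, washed in ice-cold saline, counted by liquid scintillation. Three experiments in duplicate.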

D(2) dopamine receptor [2] = molecular target: T1, D(2) dopamine receptor; assay: Antagonist activity at human D2L receptor expressed in FlpIn CHO cells assessed as inhibition of dopamine-induced ERK1/2 phosphorylation treated for 30 mins prior to dopamine stimulation for 5 mins by AlphaScreen assay; format: cell-based
In short: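 D2L-FlpIn CHO cells serum-starved overnight. Compound serial dilutions preincubated 30 min at 37 °C, then 10 nM dopamine added for 5 min. Lysed in SureFire buffer, pERK1/2 read by AlphaScreen. pIC50 is the mean of three to four separate experiments run in duplicate.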

D(2) dopamine receptor [3] = molecular target: T1, D(2) dopamine receptor; conditions: CHO, at 10 µM
D(2) dopamine receptor [4] = molecular target: T1, D(2) dopamine receptor; assay: Agonist activity at human D2L receptor expressed in FlpIn CHO cells assessed as induction of ERK1/2 phosphorylation at 10 uM by AlphaScreen assay; format: cell-based
In short: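 Time-course ERK1/2 phosphorylation screen at 10 μM in FlpIn CHO cells stably expressing human D2L, seeded 50 000 cells/well, serum-starved overnight. Compounds applied at 37 °C over a time course to find peak stimulation time. Stimulation stopped by SureFire lysis, 5 min shaking at room temperature, lysate read by AlphaScreen.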

[5] = Retention time of the compound by HPLC analysis; format: physicochemical
In short: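 Reverse-phase C8 column, 0.1% TFA/water vs 0.1% TFA/80% MeOH; 100% A 10 min, 80% B over 2 min, back to 100% A over 10 min; 1 mL/min, detection at 214 nm.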

D(2) dopamine receptor [6] = molecular target: T1, D(2) dopamine receptor; assay: Competitive antagonist activity at human D2L receptor expressed in FlpIn CHO cells assessed as inhibition of dopamine-induced ERK1/2 phosphorylation treated for 30 mins prior to dopamine stimulation for 5 mins by AlphaScreen assay; format: cell-based
In short: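 Human D2L FlpIn CHO cells serum-starved overnight. Inhibitor at a range of dilutions for 30 min at 37 °C, then 10 nM dopamine for 5 min. Lysed; phospho-ERK1/2 detected by AlphaScreen. pIC50 taken from inhibition curves; three to four experiments in duplicate.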

D(2) dopamine receptor [7] = molecular target: T1, D(2) dopamine receptor; conditions: CHO
D(2) dopamine receptor [8] = molecular target: T1, D(2) dopamine receptor; conditions: CHO; remark: listed apart in the source
D(2) dopamine receptor [9] = molecular target: T1, D(2) dopamine receptor; conditions: CHO; remark: listed apart in the source
D(2) dopamine receptor [10] = molecular target: T1, D(2) dopamine receptor; conditions: CHO; remark: listed apart in the source
D(2) dopamine receptor [11] = molecular target: T1, D(2) dopamine receptor; assay: Partial agonist activity at human D2L receptor expressed in FlpIn CHO cells assessed as induction of ERK1/2 phosphorylation by AlphaScreen assay; format: cell-based
In short: (§1)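 Stable human D2L FlpIn CHO cells serum-starved overnight, then given concentration series of agonist at 37 °C for 5–10 min, the per-compound peak time from time-course runs. Lysed with SureFire buffer and pERK1/2 detected by AlphaScreen. Three-parameter logistic fit gives pEC50; Emax as % of maximal dopamine response. Three to four experiments in duplicate.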

D(2) dopamine receptor [12] = molecular target: T1, D(2) dopamine receptor; assay: Partial agonist activity at human D2L receptor expressed in FlpIn CHO cells assessed as induction of ERK1/2 phosphorylation by AlphaScreen assay relative to dopamine; format: cell-based; in short: as §1
D(2) dopamine receptor [13] = molecular target: T1, D(2) dopamine receptor; assay: Agonist activity at human D2L receptor expressed in FlpIn CHO cells assessed as inhibition of forskolin-stimulated cAMP production treated for 30 mins by AlphaScreen assay relative to dopamine; format: functional, cell-based
In short: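 D2L-expressing FlpIn CHO cells grown overnight, then preincubated 45 min in HBSS stimulation buffer (1 mg/mL BSA, 0.5 mM IBMX, 5 mM HEPES, pH 7.4). Agonist and 300 nM forskolin added together for 30 min at 37 °C. Stopped with ice-cold ethanol, dried, lysed in detection buffer; cAMP measured by AlphaScreen. Operational-model fit gives log(τ/KA); n = 4.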

D(2) dopamine receptor [14] = molecular target: T1, D(2) dopamine receptor; assay: Agonist activity at human D2L receptor expressed in FlpIn CHO cells assessed as inhibition of forskolin-stimulated cAMP production treated for 30 mins by AlphaScreen assay; format: functional, cell-based
D(2) dopamine receptor [15] = molecular target: T1, D(2) dopamine receptor; assay: Agonist activity at human D2L receptor expressed in FlpIn CHO cells assessed as induction of ERK1/2 phosphorylation by AlphaScreen assay; format: cell-based
D(2) dopamine receptor [16] = molecular target: T1, D(2) dopamine receptor; assay: Agonist activity at human D2L receptor expressed in FlpIn CHO cells assessed as induction of ERK1/2 phosphorylation by AlphaScreen assay relative to dopamine; format: cell-based
In short: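 FlpIn CHO cells stably expressing human D2L receptor, seeded at 50 000 cells/well, serum-starved overnight. Ligands added at 37 °C for 5−10 min, time set per ligand from prior time-course runs. Lysed in SureFire buffer; phospho-ERK1/2 read by AlphaScreen. Curves fitted to three-parameter logistic; Emax as % of dopamine maximum. Three to four experiments in duplicate.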

T1 sequence (P14416 whole entry): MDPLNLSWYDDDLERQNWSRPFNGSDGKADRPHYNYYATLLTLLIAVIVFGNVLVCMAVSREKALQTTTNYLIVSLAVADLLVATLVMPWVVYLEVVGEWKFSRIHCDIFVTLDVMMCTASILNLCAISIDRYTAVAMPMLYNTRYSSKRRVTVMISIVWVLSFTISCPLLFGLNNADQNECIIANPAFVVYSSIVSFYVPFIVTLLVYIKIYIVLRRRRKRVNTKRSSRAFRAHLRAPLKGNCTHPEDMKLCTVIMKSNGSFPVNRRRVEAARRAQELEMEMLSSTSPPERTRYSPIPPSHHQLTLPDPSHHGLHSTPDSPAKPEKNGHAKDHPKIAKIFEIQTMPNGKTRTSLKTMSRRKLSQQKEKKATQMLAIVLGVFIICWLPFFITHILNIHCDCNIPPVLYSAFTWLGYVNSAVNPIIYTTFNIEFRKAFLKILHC

COc1ccccc1N1CCN(CCCCCCNC(=O)OC(C)(C)C)CC1
Ki (D(2) dopamine receptor [1]): 74.8 nM | IC50 (D(2) dopamine receptor [2]): 3.98 nM | inhibition (D(2) dopamine receptor [3]): Active

CC(C)(C)OC(=O)NCCCCCN1CCC(O)(c2ccc(Cl)cc2)CC1
Activity (D(2) dopamine receptor [4]): inactive | Ki (D(2) dopamine receptor [1]): 2050 nM

COc1ccccc1N1CCN(CCCCNC(=O)c2sc3nc(OC)c(Cl)c(C)c3c2N)CC1
Retention_time [5]: 9.3 min | Ki (D(2) dopamine receptor [1]): 6.3 nM | Kb (D(2) dopamine receptor [6]): 490 nM | pKb (D(2) dopamine receptor [6]): 6.31

CC(C)(C)OC(=O)NCCCCCN1CCN(c2cccc(Cl)c2Cl)CC1
Retention_time [5]: 10.43 min | Ki (D(2) dopamine receptor [1]): 42.6 nM | pKA (D(2) dopamine receptor [7]): 7.73 | log(activity) (D(2) dopamine receptor [8]): 0.43 | pKA (D(2) dopamine receptor [9]): 7.14 | log(activity) (D(2) dopamine receptor [10]): -0.51

Cc1cc(C)c2c(N)c(C(=O)NCCN3CCC(O)(c4ccc(Cl)cc4)CC3)sc2n1
Retention_time [5]: 8.06 min | Ki (D(2) dopamine receptor [1]): 910 nM

CC(C)(C)OC(=O)NCCCN1CCC(O)(c2ccc(Cl)cc2)CC1
Activity (D(2) dopamine receptor [4]): inactive | Ki (D(2) dopamine receptor [1]): 1350 nM

COc1ccccc1N1CCN(CCCCCCNC(=O)c2sc3nc(OC)c(Cl)c(C)c3c2N)CC1
Ki (D(2) dopamine receptor [1]): 0.6 nM | EC50 (D(2) dopamine receptor [11]): 5.49 nM | Emax (D(2) dopamine receptor [12]): 14%

COc1ccccc1N1CCN(CCCCCNC(=O)c2sc3nc(C)cc(C)c3c2N)CC1
Retention_time [5]: 8.89 min | Ki (D(2) dopamine receptor [1]): 9.1 nM | Emax (D(2) dopamine receptor [13]): 33% | pKA (D(2) dopamine receptor [7]): 8.84 | log(activity) (D(2) dopamine receptor [8]): -0.42

Cc1cc(C)c2c(N)c(C(=O)NCCCN3CCC(O)(c4ccc(Cl)cc4)CC3)sc2n1
Ki (D(2) dopamine receptor [1]): 1700 nM

Cc1cc(C)c2c(N)c(C(=O)NCCCCCN3CCN(c4cccc(Cl)c4Cl)CC3)sc2n1
Retention_time [5]: 10.13 min | Ki (D(2) dopamine receptor [1]): 11.2 nM | EC50 (D(2) dopamine receptor [14]): 0.3 nM | EC50 (D(2) dopamine receptor [15]): 13.2 nM | Emax (D(2) dopamine receptor [13]): 50% | Emax (D(2) dopamine receptor [16]): 13% | pKA (D(2) dopamine receptor [7]): 9 | log(activity) (D(2) dopamine receptor [8]): -0.06 | pKA (D(2) dopamine receptor [9]): 7.9 | log(activity) (D(2) dopamine receptor [10]): -0.78

CC(C)(C)OC(=O)NCCCCN1CCC(O)(c2ccc(Cl)cc2)CC1
Activity (D(2) dopamine receptor [4]): inactive | Ki (D(2) dopamine receptor [1]): 2110 nM

Cc1cc(C)c2c(N)c(C(=O)NCCCCCN3CCC(O)(c4ccc(Cl)cc4)CC3)sc2n1
Ki (D(2) dopamine receptor [1]): 1980 nM

COc1ccccc1N1CCN(CCNC(=O)c2sc3nc(OC)c(Cl)c(C)c3c2N)CC1
Ki (D(2) dopamine receptor [1]): 48.3 nM | Kb (D(2) dopamine receptor [6]): 355 nM | pKb (D(2) dopamine receptor [6]): 6.45

Clc1cccc(N2CCNCC2)c1Cl
Ki (D(2) dopamine receptor [1]): 1160 nM

COc1ccccc1N1CCNCC1
Ki (D(2) dopamine receptor [1]): 4110 nM | IC50 (D(2) dopamine receptor [2]): > 1000 nM | pIC50 (D(2) dopamine receptor [2]; cho): < 6 | Kb (D(2) dopamine receptor [6]): 479 nM | pKb (D(2) dopamine receptor [6]): 6.32 | inhibition (D(2) dopamine receptor [3]): Active

COc1ccccc1N1CCN(CCCNC(=O)c2sc3nc(OC)c(Cl)c(C)c3c2N)CC1
Ki (D(2) dopamine receptor [1]): 19.5 nM | Kb (D(2) dopamine receptor [6]): 741 nM | pKb (D(2) dopamine receptor [6]): 6.13

CC(C)(C)OC(=O)NCCN1CCC(O)(c2ccc(Cl)cc2)CC1
Activity (D(2) dopamine receptor [4]): inactive | Retention_time [5]: 7.68 min | Ki (D(2) dopamine receptor [1]): 2750 nM

Cc1cc(C)c2c(N)c(C(=O)NCCCCN3CCC(O)(c4ccc(Cl)cc4)CC3)sc2n1
Ki (D(2) dopamine receptor [1]): 2250 nM

COc1ccccc1N1CCN(CCCNC(=O)OC(C)(C)C)CC1
Activity (D(2) dopamine receptor [4]): inactive | Retention_time [5]: 7.74 min | Ki (D(2) dopamine receptor [1]): 16.1 nM | EC50 (D(2) dopamine receptor [11]): 0.39 nM | Emax (D(2) dopamine receptor [12]): 31%

Cc1cc(C)c2c(N)c(C(=O)NCCCCCCN3CCC(O)(c4ccc(Cl)cc4)CC3)sc2n1
Retention_time [5]: 8.39 min | Ki (D(2) dopamine receptor [1]): 975 nM

NCCc1ccc(O)c(O)c1
pKA (D(2) dopamine receptor [9]): 7.98 | log(activity) (D(2) dopamine receptor [10]): 0.79

COc1ccccc1N1CCN(CCCCCNC(=O)OC(C)(C)C)CC1
Activity (D(2) dopamine receptor [4]): inactive | Retention_time [5]: 10.43 min | Ki (D(2) dopamine receptor [1]): 12.1 nM | EC50 (D(2) dopamine receptor [11]): 1.43 nM | Emax (D(2) dopamine receptor [12]): 19% | pKA (D(2) dopamine receptor [7]): 7.06 | log(activity) (D(2) dopamine receptor [8]): 0.19 | pKA (D(2) dopamine receptor [9]): 8.77 | log(activity) (D(2) dopamine receptor [10]): -0.67

CC(C)(C)OC(=O)NCCCCCCN1CCC(O)(c2ccc(Cl)cc2)CC1
Activity (D(2) dopamine receptor [4]): inactive | Retention_time [5]: 8.77 min | Ki (D(2) dopamine receptor [1]): 902 nM

COc1ccccc1N1CCN(CCCCCNC(=O)c2sc3nc(OC)c(Cl)c(C)c3c2N)CC1
Retention_time [5]: 9.84 min | Ki (D(2) dopamine receptor [1]): 3.5 nM | EC50 (D(2) dopamine receptor [11]): 2.69 nM | Emax (D(2) dopamine receptor [12]): 17% | pKA (D(2) dopamine receptor [7]): 7.47 | log(activity) (D(2) dopamine receptor [8]): -0.26 | pKA (D(2) dopamine receptor [9]): 8.86 | log(activity) (D(2) dopamine receptor [10]): -0.65

COc1nc2sc(C(=O)NCCCCCN3CCN(c4cccc(Cl)c4Cl)CC3)c(N)c2c(C)c1Cl
Retention_time [5]: 11.66 min | Ki (D(2) dopamine receptor [1]): 15.5 nM | EC50 (D(2) dopamine receptor [15]): 87.6 nM | Emax (D(2) dopamine receptor [13]): 71% | Emax (D(2) dopamine receptor [16]): 17% | Ka (D(2) dopamine receptor [7]): 58.9 nM | pKA (D(2) dopamine receptor [7]): 6.89 | log(activity) (D(2) dopamine receptor [8]): 0.28 | pKA (D(2) dopamine receptor [9]): 7.1 | log(activity) (D(2) dopamine receptor [10]): -0.65

OC1(c2ccc(Cl)cc2)CCNCC1
Ki (D(2) dopamine receptor [1]): 9090 nM

COc1ccccc1N1CCN(CCCCNC(=O)OC(C)(C)C)CC1
Activity (D(2) dopamine receptor [4]): inactive | Ki (D(2) dopamine receptor [1]): 18.9 nM | EC50 (D(2) dopamine receptor [11]): 0.6 nM | Emax (D(2) dopamine receptor [12]): 13%
